Screening data: PubChem BioAssay, The Scripps Research Institute Molecular Screening Center
This is a sample that favours compounds with a hit; in the whole collection about 3.3% have one here.
HTRA1 inhibitor: blocks human HTRA1 serine peptidase; AID 504803; recombinant HTRA1, FP-rhodamine activity-based probe, fluorescence polarization; 340,000 tested, 0.5% active; inhibition, % at 5.96 µM; in the data active = inhibition above about 36%;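 note: 0% = enzyme with DMSO and 100% = wells lacking enzyme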
Target sequence (Q92743 whole entry, looked up): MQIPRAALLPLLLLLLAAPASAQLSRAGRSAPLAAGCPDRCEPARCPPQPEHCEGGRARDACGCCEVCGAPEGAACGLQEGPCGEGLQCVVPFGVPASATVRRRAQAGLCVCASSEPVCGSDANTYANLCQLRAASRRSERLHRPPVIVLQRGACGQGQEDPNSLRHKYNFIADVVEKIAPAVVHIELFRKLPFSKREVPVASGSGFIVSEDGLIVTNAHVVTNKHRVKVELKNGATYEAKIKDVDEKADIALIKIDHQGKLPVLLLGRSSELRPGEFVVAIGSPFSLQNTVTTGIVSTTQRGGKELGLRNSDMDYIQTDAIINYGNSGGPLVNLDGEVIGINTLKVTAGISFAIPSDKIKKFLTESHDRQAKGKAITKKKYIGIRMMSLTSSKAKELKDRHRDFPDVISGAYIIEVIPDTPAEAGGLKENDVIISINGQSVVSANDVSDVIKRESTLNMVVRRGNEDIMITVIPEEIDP
PRMT1 inh: inhibitors of human PRMT1. Q99873. recombinant PRMT1, activity-based probe fluorescence polarization. inhibition, % at 2.79 µM. 370,000 tested, 1.3% active. AID 652257;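 active = inhibition above about 21% made by adding two undisclosed values, limit read from the data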
rCAG RNA binder: binds r(CAG) RNA repeats; inhibition, % at 3 µM; r(CAG) RNA repeat, TO-PRO-1 dye displacement fluorescence; 370,000 tested, 1.3% active;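 active = inhibition above the plate cutoff, the mean of all test compounds on that plate plus 3 SD, cut at about 35% in these data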;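 note: 0% = DMSO alone and 100% = 100 µM mitoxantrone as full dye displacement; higher means more dye released from RNA so lower well fluorescence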
SIAE inh: blocks human sialic acid acetylesterase; inhibition, % at 9.66 µM; Q9HAT2; 370,000 tested, 0.69% active; SIAE FP-Rh probe binding, fluorescence polarization;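 active = inhibition above a cutoff: mean of compounds within the control limits plus 3 SD of those, cut at about 17% in these data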;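 note: 0% = plate median of compound wells and 100% = probe without SIAE protein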
ABHD4 inh: inhibitors of mouse ABHD4 | Q8VD66 | purified mABHD4, FP-Rh probe fluorescence polarization | inhibition, % at 8.92 µM | 370,000 tested, 0.54% active | AID 720543;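 active = inhibition exceeding the mean over every tested compound plus 3 SD, cut at about 30% in these data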;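 note: 0% = plate median of compound wells and 100% = S159A mutant with DMSO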
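Test system: mouse ABHD4 enzyme, wild type. Reagent: FP-Rh fluorescent activity-based probe, added after compound pre-incubation. Timing: pre-incubation 45 min, probe exposure 60 min, at 25 °C. Technique: FP readout, ex 525 nm / em 598 nm. Benchmarks: high control S159A mutant with DMSO, low control median of compound wells.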
PRMT1 confirm: confirmation of human PRMT1 inhibitors. shares compounds with PRMT1 inh. recombinant His-PRMT1, activity-based probe fluorescence polarization. inhibition, % at 2.79 µM. 3,300 tested, 42% active;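 active = mean inhibition across replicates above the hit cutoff derived for the earlier primary screen, cut at about 22% in these data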
* hit, by the source's call; nt = no result shown.

SMILES	HTRA1 inhibitor	PRMT1 inh	rCAG RNA binder	SIAE inh	ABHD4 inh	PRMT1 confirm
CCCC[C@@H]1C=C(C(=O)O)[C@H](c2ccc(C)cc2)N1S(=O)(=O)c1ccc(C)cc1	-5	1	32	3	8	nt
COc1ccccc1CNC(=O)C(=O)Nc1nccs1	-1	2	0	3	-2	nt
Nc1c(C(=O)Nc2ccccc2)sc2nc(N3CCOCC3)c3c(c12)CCCC3	-8	35*	13	-1	10	20
O=C(O)c1ccccc1C(=O)Nc1n[nH]c(=S)s1	2	31*	3	7	7	10
Cc1ccc(NC(=O)CSC(N)=O)cc1Cl	0	28*	3	-14	0	89*
Cc1cc(C)cc(OCC(=O)Nc2nc(-c3cccnc3)cs2)c1	6	35*	5	-2	-10	13
O=C(NCc1ccc2c(c1)OCO2)c1ccco1	-8	-4	2	10	3	nt
CS(=O)(=O)c1ccc(S(=O)CC(=O)OCc2ccccc2)c([N+](=O)[O-])c1 (stereo not drawn)	1	66*	5	5	1	34*
Cn1nnnc1SCC1=C(C(=O)O)N2C(=O)C(NC(=O)C3CC3c3ccccc3)C2SC1 (stereo not drawn)	-4	28*	11	14	0	13
O=C(COC(=O)C1CC(=O)N(c2ccccc2)C1)c1ccccc1 (stereo not drawn)	0	-4	0	14	-4	nt
O=C(CSc1oc(-c2ccco2)nc1S(=O)(=O)c1ccc(F)cc1)NCC1CCCO1 (stereo not drawn)	3	45*	22	0	6	7
O=C(/C=C/c1ccc([N+](=O)[O-])cc1)N(c1ccccn1)C1CCCCC1	-2	28*	11	5	7	20
Cc1ccc2nc(-c3ccc(NS(=O)(=O)c4c(C)n(C)c(=O)n(C)c4=O)cc3)sc2c1	-26	1	7	-32	-12	nt
COc1ccc(N(C(=O)C(C)C)S(=O)(=O)c2cccs2)cc1	8	0	-2	-8	-1	nt
O=C(NC1CC1)c1ccccc1	2	-1	1	2	-3	nt
CNC(=O)c1nnsc1S(=O)c1ccc(Cl)cc1 (stereo not drawn)	1	77*	-2	5	4	76*
O=C(Nn1cnc2ccccc2c1=O)c1ccccc1[N+](=O)[O-]	3	-2	-2	-3	7	nt
Cc1cc(-c2ccco2)n(-c2ccccc2)n1	-7	43*	18	-4	-10	21*
CCN(CC)c1ccc(NS(=O)(=O)c2ccc(-c3ccc(=O)[nH]n3)o2)c(C)c1	14	42*	5	9	20	3
COc1ccc(N2C(=O)CC(NCc3ccc(F)cc3)C2=O)cc1 (stereo not drawn)	4	66*	3	-3	5	2
Cc1ccc(N2NC(=O)/C(=C/c3ccc(-c4ccc(Cl)c(C(=O)O)c4)o3)C2=O)cc1	5	5	21	10	28	nt
CC(=O)c1ccc(N2CCN(C(=O)C3CCC3)CC2)cc1	-3	-1	-5	11	3	nt
CN1C(=O)CC(=O)N(C)c2cc(S(=O)(=O)N(C)Cc3ccccc3)ccc21	-4	54*	-1	0	-3	36*
Cc1nnc(SC2CC(=O)N(c3ccccc3)C2=O)s1 (stereo not drawn)	-7	78*	-1	6	8	70*
Cc1cc(SCNC(=O)c2ccccc2)ncn1	3	71*	0	-2	2	7
SMILES	HTRA1 inhibitor	PRMT1 inh	rCAG RNA binder	SIAE inh	ABHD4 inh	PRMT1 confirm
COc1cccc(NC(=O)Nc2nnc(Cc3ccc(F)cc3)s2)c1	-3	-5	8	1	-8	nt
O=C(CSC1=NCCS1)NC(NC(=O)CSC1=NCCS1)c1ccccc1	8	26*	9	4	8	11
O=C(NC1CCCC1)[C@@H]1CCCN1C(=O)[C@H](Cc1cccnc1)NC(=O)N1CCOCC1	nt	2	2	1	1	nt
O=C(NN=Cc1c(O)ccc2ccccc12)c1ccncc1	22	-5	-3	5	16	nt
Cc1ccc(F)c(S(=O)(=O)NC(=O)C2(C)CCN2C(=O)Cc2cc(F)ccc2F)c1 (stereo not drawn)	nt	-1	3	0	11	nt
CCOC(=O)CCC(NC(=O)c1ccc(NCN2C(=O)c3ccccc3C2=O)cc1)C(=O)OCC (stereo not drawn)	-1	3	-2	-11	-7	nt
O=C(Nc1ccc(S(=O)(=O)NC2=NCCCCC2)cc1)c1cccs1	-11	70*	0	6	-3	-4
O=C(CN1C(=O)NC2(CCCCC2)C1=O)N1CCN(S(=O)(=O)c2cccc(F)c2)CC1	-2	-2	-1	4	-6	nt
Cc1ccccc1NC(=O)CCS(=O)(=O)c1cccc2nonc12	4	13	1	-8	-9	nt
Cc1ccc(C2(C)NC(=O)N(CC(=O)Nc3nc(-c4ccccn4)cs3)C2=O)cc1 (stereo not drawn)	-2	26*	2	8	-27	38*
O=C(Nc1ccc(N2CCOCC2)c(Cl)c1)c1c(F)c(F)c(F)c(F)c1F	2	-2	-1	5	-4	nt
O=C(CSc1nccn(-c2ccc(Br)cc2)c1=O)Nc1ccccc1F	2	46*	2	-17	-5	17
COC(=O)[C@@H](N)CS	4	49*	4	3	7	75*
O=[N+]([O-])c1c(Nc2ccccc2O)ccc2nonc12	-1	-5	1	-1	0	nt
Cc1c(N2C(=O)/C(=C/C3CC=CCC3)SC2=S)c(=O)n(-c2ccccc2)n1C (stereo not drawn)	nt	39*	9	0	6	26*
Cc1cc(Cl)ccc1N=c1ssnc1Cl	3	44*	7	-6	-13	94*
Cc1ccc(OCC(=O)Nc2cc(C(=O)O)cc(C(=O)O)c2)cc1C	12	16	7	0	3	nt
COc1ccc(OC)c(C2CC(=O)N3CN(c4cccc(Cl)c4C)CSC3=C2C#N)c1 (stereo not drawn)	-8	45*	21	-2	5	64*
COc1ccc(-c2csc(NNC3=NCCCCC3)n2)cc1	nt	38*	0	6	10	32*
COc1ccc(C2C(C(=O)N3CCN(c4ccccc4Cl)CC3)CC(=O)N2c2ccc(OC)cc2)cc1 (stereo not drawn)	nt	1	4	2	2	nt
C[C@H]1[C@@H](OC(=O)NC2CCC2)CC[C@@]23CCCN2C(=O)CCC[C@@H]13	nt	-4	nt	9	1	nt
ClC(Cl)(c1nnnn1-c1ccccc1)c1nnnn1-c1ccccc1	4	90*	-1	-2	-4	91*
COC(=O)[C@H](C(C)C)N(CCCc1cn(Cc2ccccc2)nn1)S(=O)(=O)c1ccccc1Br	nt	2	3	4	-1	nt
O=C(NC(CC(=O)N1CCN(c2ccccc2O)CC1)c1ccccc1)c1ccccc1Cl (stereo not drawn)	-4	-3	8	3	0	nt
CN(C)S(=O)(=O)c1cccc(C(=O)C2=C3SC=C(c4ccccc4)N3CC2)c1	-10	26*	16	-9	-2	28*
